Rows were chosen to be rich in hits. Some 5.8% of all compounds tested hit in one or more screens of this group.
Pf Dd2 inh – inhibitors of Plasmodium falciparum Dd2 growth | P. falciparum Dd2 growth, SYBR Green, 72 h; stronger effect = lower value | AID 1159554 | activity change, % at 10 µM | 94,000 compounds, 2.3% hits; in the data active = activity change below about -80%; inconclusive = no clear call, values can overlap the other calls
T cruzi growth-1 – inhibitors of T. cruzi proliferation | T. cruzi beta-gal in NIH3T3, GalScreen luminescence, 90 h | inhibition, % at 8.34 µM | 77,000 compounds, 5.9% hits | AID 624255;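 active = mean inhibition above about 93%, with at least 55% of replicates each passing it, limit read from the data, passing the limit was not always enough; inconclusive = only one of those two conditions holds; inactive = neither condition holds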
GASC1 inh – inhibitors of human demethylase GASC-1 KDM4C; GST-KDM4C 2-372, H3K9me3 peptide, LANCE TR-FRET; inhibition, % at 12.5 µM; 96,000 compounds, 0.15% hits; Q9H3R0;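 active = mean replicate inhibition above about 25%, with at least 55% of replicates also reaching it, limit read from the data, passing the limit was not always enough; inconclusive = only one of those two conditions met; inactive = neither condition met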
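Material: GST-tagged GASC-1 (JMJD2C) catalytic fragment, aa 2-372. Input: enzyme final amount 10 nM. Medium: HEPES buffer, pH 7.5, plus ascorbate. Reagent: H3K9me3 peptide substrate, Fe(II), 2-oxoglutarate. Doses: single dose. Times: reaction 30 min RT, detection step 1 h RT. Measured by: LANCE TR-FRET. Evaluation: Fall in 671/618 emission ratio as inhibition.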
IDH1 mut inh – IDH1 R132H (human) inhibition; O75874; inhibition, % at 10 µM; 70,000 compounds, 0.18% hits; IDH1 R132H reductase, diaphorase/resazurin fluorescence, 60 min; AID 624101; in the data active = inhibition above about 34%; inconclusive = no clear call, values can overlap the other calls; inactive = below about 11%;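 note: 0% = DMSO and 100% = no enzyme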
Target sequence (O75874 whole entry R132H): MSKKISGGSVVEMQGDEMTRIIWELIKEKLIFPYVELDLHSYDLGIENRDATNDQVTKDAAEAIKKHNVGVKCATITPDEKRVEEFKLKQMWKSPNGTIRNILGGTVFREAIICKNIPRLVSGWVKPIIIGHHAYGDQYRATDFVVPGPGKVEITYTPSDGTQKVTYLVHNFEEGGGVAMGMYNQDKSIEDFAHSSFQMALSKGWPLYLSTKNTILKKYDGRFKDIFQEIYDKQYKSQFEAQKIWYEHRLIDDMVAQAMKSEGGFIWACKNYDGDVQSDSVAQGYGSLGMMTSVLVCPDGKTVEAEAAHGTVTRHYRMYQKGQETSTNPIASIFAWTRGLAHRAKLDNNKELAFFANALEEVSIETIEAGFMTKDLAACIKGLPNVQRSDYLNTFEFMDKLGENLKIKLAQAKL
T cruzi growth-2 – blocks T. cruzi growth in NIH3T3 host cells; shares compounds with T cruzi growth-1; T. cruzi beta-gal in NIH3T3, GalScreen luminescence, 90 h; inhibition, % at 8.35 µM; 5,600 compounds, 72% hits;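 active = mean replicate inhibition above about 95% and at least 55% of replicates individually reaching it, limit read from the data; inconclusive = only one of the two criteria is met; inactive = neither criterion is met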
T cruzi growth-3 – blocks T. cruzi growth in NIH3T3 host cells. 5,600 compounds, 21% hits. inhibition, % at 2.09 µM. T. cruzi beta-gal in NIH3T3, GalScreen luminescence, 90 h. AID 651740. shares compounds with T cruzi growth-1;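 active = mean inhibition above about 95%, with at least 55% of replicates also reaching it, limit read from the data; inconclusive = meets just one of the two conditions; inactive = meets neither condition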;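 note: plate controls were neutral control median for no effect and positive control median for full effect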
NIH3T3 tox – kills mouse NIH/3T3 fibroblasts. shares compounds with T cruzi growth-1. 5,600 compounds, 14% hits. NIH/3T3 viability, CellTiter-Glo ATP luminescence, 90 h. cytotoxicity (signal decrease), % at 8.35 µM;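 active = mean signal decrease across replicates above about 35% based on untreated-well scatter, with enough replicates individually passing, limit read from the data; inconclusive = no rule stated though some were filed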;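 note: 0% = median of neutral control wells and 100% = median of positive control wells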
3T3 cytotox 2 – cytotoxicity in mouse NIH/3T3 fibroblasts. shares compounds with T cruzi growth-1. NIH/3T3 viability, CellTiter-Glo ATP luminescence, 90 h. inhibition, % at 24.9 µM. 5,600 compounds, 56% hits. AID 651744;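 active = mean loss of cell viability signal at or above a set limit, and enough replicates individually reaching it; inconclusive = meets only the mean limit or only the replicate share; inactive = meets neither condition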;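 note: 0% = median of neutral control wells and 100% = median of positive control wells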
Active calls of the source: *; ! = a repeat was not active.

What do the screens show for `COc1ccc(S(=O)(=O)Nc2ccc(Br)c3cccnc23)c([N+](=O)[O-])c1`?
IDH1 mut inh: 0

Results for COc1ccc(S(=O)(=O)N(C)C[C@H]2Oc3ccc(NC(=O)Nc4ccc(C(F)(F)F)cc4)cc3C(=O)N([C@@H](C)CO)C[C@H]2C)cc1 ?
Pf Dd2 inh: 11; T cruzi growth-1: inconclusive; GASC1 inh: -4; IDH1 mut inh: 0; T cruzi growth-2: 99*; T cruzi growth-3: 60; NIH3T3 tox: 45*; 3T3 cytotox 2: 81*

Results for COC(=O)C[C@@H]1C[C@@H]2c3cc(N(C)C)ccc3O[C@@H]2[C@H](CO)O1 ?
Pf Dd2 inh: -1; T cruzi growth-1: 91; IDH1 mut inh: -3

How did COc1ccc(CN(C)C[C@@H]2Oc3ccc(NC(=O)Nc4ccccc4)cc3C(=O)N([C@@H](C)CO)C[C@@H]2C)cc1 do in these assays?
Pf Dd2 inh: 13; T cruzi growth-1: 15; GASC1 inh: 0; IDH1 mut inh: 0

Results for Cc1noc(C)c1S(=O)(=O)Nc1ccc2c(c1)C(=O)N([C@@H](C)CO)C[C@@H](C)[C@H](CN(C)C(=O)Nc1ccc(C(F)(F)F)cc1)OCCCC[C@@H](C)O2 ?
Pf Dd2 inh: -14; T cruzi growth-1: 106; GASC1 inh: 0; IDH1 mut inh: 2

How did Cc1ccc(N(C(C)C(=O)Nc2ccccc2F)S(C)(=O)=O)cc1 (centres undefined) do in these assays?
IDH1 mut inh: 0

What do the screens show for `COc1ccc(OC)c(NC(=O)CSc2nc3sc4c(c3c(=O)n2-c2ccccc2)CCCC4)c1`?
IDH1 mut inh: 0

How did Cc1ccc(OCC(=O)Nc2cccc3ncccc23)c(C)c1 do in these assays?
IDH1 mut inh: 0

Results for CCCC#Cc1ccc2c(c1)O[C@@H](CN(C)C(=O)CC1CC1)[C@H](C)CN([C@@H](C)CO)S2(=O)=O ?
Pf Dd2 inh: -53; T cruzi growth-1: inconclusive; GASC1 inh: -2; IDH1 mut inh: 0; T cruzi growth-2: 106*; T cruzi growth-3: 56; NIH3T3 tox: 10; 3T3 cytotox 2: 49*

What do the screens show for `C[C@H]1CN([C@@H](C)CO)S(=O)(=O)c2ccc(C#CC3CCCC3)cc2O[C@H]1CN(C)CC1CC1`?
Pf Dd2 inh: -64; T cruzi growth-1: inconclusive; GASC1 inh: 0; IDH1 mut inh: 0; T cruzi growth-2: 94; T cruzi growth-3: 78; NIH3T3 tox: 48*; 3T3 cytotox 2: 104*

Results for COc1ccc2[nH]c(=O)[nH]c(=O)c2c1 ?
IDH1 mut inh: 0

What do the screens show for `C[C@@H]1CN([C@@H](C)CO)S(=O)(=O)c2ccc(C3=CCCCC3)cc2O[C@H]1CN(C)Cc1ccccc1`?
Pf Dd2 inh: -52; T cruzi growth-1: 121*; GASC1 inh: 0; IDH1 mut inh: 2; T cruzi growth-2: 93; T cruzi growth-3: 110*; NIH3T3 tox: 83*; 3T3 cytotox 2: 104*

How did C[C@H]1CN([C@@H](C)CO)C(=O)c2ccccc2-c2ccccc2CO[C@H]1CN(C)S(=O)(=O)c1ccc(C(F)(F)F)cc1 do in these assays?
Pf Dd2 inh: -81*; T cruzi growth-1: 108*; GASC1 inh: 1; T cruzi growth-2: 105*; T cruzi growth-3: 55; NIH3T3 tox: 14; 3T3 cytotox 2: 5

What do the screens show for `C[C@@H]1CN([C@H](C)CO)C(=O)c2cc(NS(=O)(=O)c3ccc(Cl)cc3)ccc2O[C@@H](C)CCCCO[C@@H]1CN(C)C(=O)C1CCCCC1`?
Pf Dd2 inh: -55; T cruzi growth-1: inconclusive; GASC1 inh: -1; IDH1 mut inh: 1; T cruzi growth-2: 100*; T cruzi growth-3: 76; NIH3T3 tox: 9; 3T3 cytotox 2: 80*

How did CCCNC(=O)N(C)C[C@H]1Oc2cc(C#Cc3cccc(F)c3)ccc2S(=O)(=O)N([C@H](C)CO)C[C@H]1C do in these assays?
Pf Dd2 inh: -32; T cruzi growth-1: 125*; GASC1 inh: 0; IDH1 mut inh: -1; T cruzi growth-2: 106*; T cruzi growth-3: 80; NIH3T3 tox: 31; 3T3 cytotox 2: 66*

Results for N#C[C@@H]1[C@@H](c2ccc(-c3cccc(F)c3)cc2)[C@@H](CO)N1C(=O)NC1CCCC1 ?
Pf Dd2 inh: -20; T cruzi growth-1: 91; GASC1 inh: 2; IDH1 mut inh: 0

Results for Cc1ccccc1S(=O)(=O)N1CC[C@@H]2[C@@H](CO)Nc3ccc(-c4ccc(C#N)cc4)cc3[C@@H]21 ?
Pf Dd2 inh: 4; T cruzi growth-1: inconclusive; GASC1 inh: -5; T cruzi growth-2: 97*; T cruzi growth-3: 71; NIH3T3 tox: 66*; 3T3 cytotox 2: 92*

How did COc1ccc(C2C(C(=O)Nc3cc(OC)c(Cl)cc3OC)=C(C)Nc3ncnn32)c(OC)c1 (centres undefined) do in these assays?
IDH1 mut inh: 1

Results for COc1cccc(C#Cc2ccc3c(c2)[C@@H]2[C@@H](CCN2S(=O)(=O)c2ccccc2)[C@H](CO)N3)c1 ?
Pf Dd2 inh: -56; GASC1 inh: -4

Results for C[C@@H]1CN([C@@H](C)CO)C(=O)c2cc(C#Cc3ccccc3)cnc2O[C@@H]1CN(C)S(=O)(=O)c1ccccc1F ?
Pf Dd2 inh: -53; T cruzi growth-1: 52

What do the screens show for `COc1ccc(NC(=O)Nc2ccc3c(c2)C(=O)N([C@H](C)CO)C[C@@H](C)[C@H](CN(C)C(=O)Nc2ccc(F)cc2)OCCCC[C@@H](C)O3)cc1`?
Pf Dd2 inh: -27; T cruzi growth-1: 112*; GASC1 inh: -1; T cruzi growth-2: 98*; T cruzi growth-3: 104*; NIH3T3 tox: -6; 3T3 cytotox 2: -10

How did O=S(=O)(c1cccs1)N1CCCCN2[C@H](CO)[C@H](c3ccc(-c4ccccc4)cc3)[C@H]2C1 do in these assays?
Pf Dd2 inh: -1; T cruzi growth-1: 88; GASC1 inh: -1

What do the screens show for `COc1ccc(Cl)cc1NC(=O)CN(c1ccc(I)cc1)S(C)(=O)=O`?
IDH1 mut inh: 0

How did Cc1nnc(SCC(=O)Nc2cc(Cl)ccc2Cl)s1 do in these assays?
IDH1 mut inh: -1

What do the screens show for `COc1ccc(NC(=O)CSc2nnc3c4c5c(sc4nc(-c4ccccc4)n23)CCC5)cc1`?
IDH1 mut inh: 1

Assay outcomes deposited in PubChem by Broad Institute.
